The results in this text go back to PubChem BioAssay AID540324 (Johns Hopkins Ion Channel Center, 2011).

Active and inactive are the calls of the source.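 Rule for the calls: active = maximum inhibition above 30% at any tested concentration, with a dose response curve fitted; inactive = no inhibition at any dose or no dose response curve.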

The assay can be described thus: thallium flux inhibition in parental HEK293 cells, SAR follow-up, counter-screen for KCNK9 inhibitor project, cell-based, FluxOR thallium flux, concentration-response, set 2 (AID 540324). The following applies: FluxOR fluorescence ratio; series mostly up to 30 µM. In a few lines:
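test system = parental HEK293 cells lacking KCNK9 expression | doses = Ten-concentration dilution series per compound | incubation = dye loading 90 min at room temperature in dark, compound exposure 20 min | measured by = fluorescence of thallium-sensitive FluxOR dye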
For orientation: The purpose of a counterscreen is to sort out artefacts and off-target activity.

Take `O=C(Nc1cccc(NC(=O)c2cccc(F)c2)c1)c1ccccc1`: the outcome was inactive. The entry for `CC(c1ccco1)n1c(-c2ccoc2)n[nH]c1=S` (stereo unspecified) is “inactive”; for `COc1ccccc1NC(=O)c1cccc(NC(=O)CC2CCCC2)c1` it is “inactive”; for `COc1ccccc1C(=O)Nc1cccc(NC(=O)c2ccccc2OC)c1` it is “inactive”. As for `CCOc1ccccc1NC(=O)c1cccc(NC(=O)c2cccc(OC)c2)c1`, the outcome was inactive. As for `COc1cccc(-c2n[nH]c(=S)n2C(C)C2CC3CCC2C3)c1` (stereo unspecified), the result was inactive. The entry for `CCOc1ccccc1NC(=O)c1cccc(NC(=O)c2ccccc2)c1` is “inactive”; for `CCOc1ccccc1C(=O)Nc1cccc(NC(=O)c2ccccc2C(F)(F)F)c1` it is “inactive”; for `COc1ccccc1C(=O)Nc1cccc(NC(=O)c2ccccc2OC(F)(F)F)c1` it is “inactive”.

Turning to `CCOc1ccccc1NC(=O)c1cccc(C(=O)NC2CCCC2)c1`, the outcome was inactive. The entry for `COc1ccc(C(=O)Nc2cccc(NC(=O)c3cccc(C)c3)c2)cc1` is “inactive”; for `CC(C1CC2CCC1C2)n1c(C2CCOC2)n[nH]c1=S` (stereo unspecified) it is “inactive”; for `COc1ccc(-c2n[nH]c(=S)n2C(C)C2CC3CCC2C3)cc1` (stereo unspecified) it is “inactive”. As for `COc1cccc(C(=O)Nc2cccc(NC(=O)c3cccc(C)c3)c2)c1`, the entry is “inactive”; as for `COc1ccccc1NC(=O)c1cccc(NC(=O)c2ccccc2)c1`, “inactive”.

Turning to `CC(C1CC2CCC1C2)n1c(-c2ccc(Cl)cc2)n[nH]c1=S` (stereo unspecified), the result was inactive.

Take `O=C(Nc1cccc(NC(=O)c2ccc(F)cc2)c1)c1ccccc1`: the result was inactive. The entry for `O=C(Nc1cccc(NC(=O)c2ccc(C(F)(F)F)cc2)c1)c1ccccc1` is “inactive”.

`S=c1[nH]nc(-c2ccco2)n1CC1CCCCC1`: the outcome was inactive. The entry for `CC(C1CC2CCC1C2)n1c(-c2ccco2)n[nH]c1=S` (stereo unspecified) is “inactive”; for `O=C(Nc1cccc(NC(=O)c2ccsc2)c1)c1ccccc1` it is “inactive”; for `Cc1ccc(C(=O)Nc2cccc(NC(=O)c3ccccc3)c2)cc1` it is “inactive”. The entry for `CCOc1ccccc1NC(=O)c1cccc(NC(=O)c2ccccc2OC)c1` is “inactive”; for `O=C(Nc1cccc(NC(=O)c2ccccc2)c1)c1ccccc1` it is “inactive”; for `Cc1cccc(C(=O)Nc2cccc(NC(=O)c3cccc(Cl)c3)c2)c1` it is “inactive”. On to `COc1ccccc1-c1n[nH]c(=S)n1C(C)C1CC2CCC1C2` (stereo unspecified), for which the result was inactive.

On to `Cc1cccc(C(=O)Nc2cccc(NC(=O)c3ccccc3C)c2)c1`, for which the outcome was inactive.

On to `CCOc1cccc(NC(=O)c2cccc(NC(=O)C3CCCC3)c2)c1`, for which the result was inactive. As for `CCOc1ccccc1NC(=O)c1cccc(NC(=O)c2cccc(C)c2)c1`, the result was inactive. Consider `O=C(Nc1cccc(NC(=O)c2ccccc2C(F)(F)F)c1)c1ccccc1`, for which the result was inactive. The entry for `O=C(Nc1cccc(NC(=O)c2ccncc2)c1)c1ccccc1` is “inactive”; for `Cc1cccc(C(=O)Nc2cccc(NC(=O)c3ccc(N(C)C)cc3)c2)c1` it is “inactive”. Consider `COc1ccc(C(=O)Nc2cccc(NC(=O)c3ccccc3)c2)cc1`, for which the outcome was inactive. As for `CCOc1ccccc1C(=O)Nc1cccc(NC(=O)C2CCCC2)c1`, the entry is “inactive”. The entry for `CCOc1ccccc1NC(=O)c1cccc(NC(=O)C2CCCO2)c1` (stereo unspecified) is “inactive”; for `O=C(Nc1cccc(NC(=O)c2ccco2)c1)c1ccccc1` it is “inactive”.

Consider `O=C(Nc1cccc(NC(=O)c2ccoc2)c1)c1ccccc1`, for which the outcome was inactive. The entry for `CCOc1ccccc1NC(=O)c1cccc(NC(=O)c2ccc(OC)cc2)c1` is “inactive”; for `CCOc1ccccc1NC(=O)c1cccc(NC(=O)C2CCCC2)c1` it is “inactive”; for `Cc1cccc(C(=O)Nc2cccc(NC(=O)c3ccccc3C(F)(F)F)c2)c1` it is “inactive”.

Turning to `COc1ccccc1C(=O)Nc1cccc(NC(=O)c2cccc(C)c2)c1`, the outcome was inactive. The entry for `CCOc1ccccc1NC(=O)c1cccc(NC(=O)C2CCCCC2)c1` is “inactive”; for `CCOc1ccccc1NC(=O)c1cccc(NC(=O)c2ccccc2C)c1` it is “inactive”. The entry for `Cc1ccccc1-c1n[nH]c(=S)n1C(C)C1CC2CCC1C2` (stereo unspecified) is “inactive”; for `Cc1cccc(-c2n[nH]c(=S)n2C(C)C2CC3CCC2C3)c1` (stereo unspecified) it is “inactive”. `Cc1cccc(C(=O)Nc2cccc(NC(=O)c3cccc(C(F)(F)F)c3)c2)c1`: the result was inactive.

Consider `CC(C)n1c(-c2ccco2)n[nH]c1=S`, for which the result was inactive.

Regarding `Cc1cccc(C(=O)Nc2ccccc2NC(=O)c2ccccc2)c1`, the outcome was inactive. As for `CCOc1ccccc1NC(=O)c1cccc(NC(=O)c2cccc(C(F)(F)F)c2)c1`, the entry is “inactive”. Consider `Cc1cccc(C(=O)Nc2cccc(NC(=O)c3ccc(Cl)cc3)c2)c1`, for which the outcome was inactive. As for `COc1ccccc1NC(=O)c1cccc(NC(=O)C2CCCCC2)c1`, the entry is “inactive”; as for `Cc1cccc(C(=O)Nc2cccc(NC(=O)c3ccco3)c2)c1`, “inactive”.

For the compound `CC(C1CC2CCC1C2)n1c(-c2ccsc2)n[nH]c1=S` (stereo unspecified), the result was inactive.

Take `CC(C1CC2CCC1C2)n1c(-c2ccoc2)n[nH]c1=S` (stereo unspecified): the result was inactive. As for `COc1ccccc1NC(=O)c1cccc(NC(=O)C2CCCC2)c1`, the entry is “inactive”; as for `COc1ccccc1NC(=O)c1cccc(NC(=O)c2ccccc2OC)c1`, “inactive”; as for `CCOc1ccccc1C(=O)Nc1cccc(NC(=O)c2cccc(C)c2)c1`, “inactive”. As for `CC(C)(C)c1ccc(C(=O)Nc2cccc(NC(=O)c3ccccc3)c2)cc1`, the entry is “inactive”; as for `CCOc1ccccc1NC(=O)c1cccc(NC(=O)C2CCOC2)c1` (stereo unspecified), “inactive”. For `CCOc1ccc(NC(=O)c2cccc(NC(=O)C3CCCC3)c2)cc1`, the result was inactive. As for `CCOc1ccccc1NC(=O)c1cccc(NC(=O)c2cccc(Cl)c2)c1`, the entry is “inactive”; as for `CCOc1ccccc1NC(=O)c1cccc(NC(=O)C(C)(C)C)c1`, “inactive”; as for `Cc1cccc(C(=O)Nc2cccc(NC(=O)c3cccs3)c2)c1`, “inactive”.

Regarding `COc1ccccc1C(=O)Nc1cccc(NC(=O)c2ccccc2)c1`, the result was inactive. As for `CC(C1CC2CCC1C2)n1c(-c2cccc(Cl)c2)n[nH]c1=S` (stereo unspecified), the entry is “inactive”. The entry for `CCOc1ccccc1NC(=O)c1cccc(NC(=O)c2ccc(C(F)(F)F)cc2)c1` is “inactive”; for `O=C(Nc1cccc(NC(=O)c2ccc(Cl)cc2)c1)c1ccccc1` it is “inactive”. The entry for `O=C(Nc1cccc(NC(=O)c2ccccn2)c1)c1ccccc1` is “inactive”; for `CCOc1ccccc1NC(=O)c1cccc(NC(=O)c2ccccc2OC(F)(F)F)c1` it is “inactive”. For `Cc1cccc(C(=O)Nc2cccc(NC(=O)c3ccncc3)c2)c1`, the result was inactive. As for `Cc1cccc(C(=O)Nc2cccc(NC(=O)c3ccccc3OC(F)(F)F)c2)c1`, the entry is “inactive”.
